Common to all, as to format: in vitro ADME
One series has as its target BSEP (Homo sapiens, UniProt O95342). The series can be described thus: BSEP inhibition in sandwich-cultured human hepatocytes. The gist of the method:
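Sandwich-cultured human hepatocytes were used. Probe substrate was taurocholic acid, with cyclosporin as reference inhibitor. Probe transport was measured without and with test compound to derive IC50. Protein was added to the medium for one tested compound, permitting a higher test concentration.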

Series [1] concerns CYP3A4. The series can be described thus: CYP3A4 induction in primary-cultured human hepatocytes. To be noted: for induction of CYP3A4 enzymatic activity: three donors, 3 days dosing, 0.005–10 mg/l.
Another series has as its target MATE1 (Homo sapiens, UniProt Q96FL8). The series can be described thus: MATE1 inhibition in transfected HEK cells. The gist of the method:
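HEK cells were transfected with MRP2, MATE1 or MATE2-K. Pairs were CDCF/benzbromarone (MRP2), metformin/cimetidine (MATE1) and metformin/pyrimethamine (MATE2-K). Probe transport was assessed with and without test compound, and IC50 was determined.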

The target in another series is T1, CYP2C8 (Homo sapiens, UniProt P10632).
T1 sequence (P10632 1-490): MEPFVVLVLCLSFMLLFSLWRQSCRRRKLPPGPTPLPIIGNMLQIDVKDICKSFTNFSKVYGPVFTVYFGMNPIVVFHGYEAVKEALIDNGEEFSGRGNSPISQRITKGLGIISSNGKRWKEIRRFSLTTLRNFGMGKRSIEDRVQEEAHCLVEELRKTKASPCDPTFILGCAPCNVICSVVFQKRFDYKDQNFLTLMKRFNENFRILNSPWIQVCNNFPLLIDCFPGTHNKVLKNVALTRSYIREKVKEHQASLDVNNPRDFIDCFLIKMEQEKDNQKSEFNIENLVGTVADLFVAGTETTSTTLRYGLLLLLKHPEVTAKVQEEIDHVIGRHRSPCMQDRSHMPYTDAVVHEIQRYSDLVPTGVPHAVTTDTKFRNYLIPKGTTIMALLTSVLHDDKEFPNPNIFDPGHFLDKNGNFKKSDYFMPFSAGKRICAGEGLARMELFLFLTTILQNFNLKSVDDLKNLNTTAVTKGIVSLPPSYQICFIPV
The series is described as follows: CYP2C8 inhibition in human liver microsomes. The gist of the method: (§1)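 Pooled human liver microsomes were incubated with standard CYP-selective substrates, with and without test compound at 0.03–100 μM. Standard selective inhibitors for each isoform ran in parallel as positive controls. Read-out was IC50. For CYP3A4 only, time-dependent inhibition was also tested after 30 min preincubation, using midazolam and testosterone as substrates.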

A further series has as its target T2, CYP2B6 (Homo sapiens, UniProt P20813).
T2 sequence (P20813 1-491): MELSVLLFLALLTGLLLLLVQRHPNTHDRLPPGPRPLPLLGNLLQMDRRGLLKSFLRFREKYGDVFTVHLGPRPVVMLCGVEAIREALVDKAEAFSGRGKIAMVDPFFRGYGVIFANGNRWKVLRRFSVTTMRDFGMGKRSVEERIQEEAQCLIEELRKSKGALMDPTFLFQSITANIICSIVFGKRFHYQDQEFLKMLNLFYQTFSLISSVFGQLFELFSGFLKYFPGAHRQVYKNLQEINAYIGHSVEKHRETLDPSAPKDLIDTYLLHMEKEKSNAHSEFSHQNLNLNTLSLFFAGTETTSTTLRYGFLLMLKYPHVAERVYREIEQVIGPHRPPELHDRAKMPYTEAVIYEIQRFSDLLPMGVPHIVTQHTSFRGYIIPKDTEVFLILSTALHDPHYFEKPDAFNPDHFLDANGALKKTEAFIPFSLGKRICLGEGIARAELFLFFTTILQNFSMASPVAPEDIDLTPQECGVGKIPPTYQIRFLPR
The series can be described thus: biochemical.

In another series the target is OCT2 (Homo sapiens, UniProt O15244). The series can be described thus: OCT2 uptake inhibition in transfected HEK cells. An outline of the steps: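 HEK cells overexpressing NTCP, OAT1, OAT3, OATP2B1, OCT1 or OCT2 were incubated with probe substrate. Pairs were estrone 3-sulfate/cyclosporin A (NTCP), PAH/probenecid (OAT1), furosemide/probenecid (OAT3), estrone 3-sulfate/glibenclamide (OATP2B1), 3H-MPP+/decynium 22 (OCT1) and 3H-MPP+/imipramine (OCT2). IC50 was determined with and without test compound, at ≤50 µM for the parent and ≤10 µM for the metabolite.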

Another series deals with T3, CYP2A6 (Homo sapiens, UniProt P11509).
T3 sequence (P11509 1-494): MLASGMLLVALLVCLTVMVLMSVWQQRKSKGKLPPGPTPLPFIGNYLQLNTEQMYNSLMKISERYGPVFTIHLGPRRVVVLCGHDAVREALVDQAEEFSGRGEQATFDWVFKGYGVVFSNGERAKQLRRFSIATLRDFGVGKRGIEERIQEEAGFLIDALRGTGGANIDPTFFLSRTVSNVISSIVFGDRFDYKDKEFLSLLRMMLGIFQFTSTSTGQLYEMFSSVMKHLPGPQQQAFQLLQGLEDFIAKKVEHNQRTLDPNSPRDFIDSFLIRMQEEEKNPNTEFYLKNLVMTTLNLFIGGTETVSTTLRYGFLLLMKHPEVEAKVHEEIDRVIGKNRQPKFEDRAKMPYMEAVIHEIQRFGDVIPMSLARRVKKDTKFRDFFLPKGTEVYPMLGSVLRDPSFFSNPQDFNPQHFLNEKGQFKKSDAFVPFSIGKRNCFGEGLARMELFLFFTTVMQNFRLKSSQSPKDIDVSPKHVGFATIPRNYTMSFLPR
The series is described as follows: CYP2A6 inhibition in human liver microsomes. An outline of the steps: as §1
(In general: Liver microsomes are a subcellular fraction often used to study metabolism.)

Series [2] has as its target CYP3A4 (Homo sapiens, UniProt P08684). The series can be described thus: CYP3A4 inhibition in human liver microsomes. An outline of the steps:
as §1

The next series concerns the target CYP2D6 (Homo sapiens, UniProt P10635). The series can be described thus: CYP2D6 inhibition in human liver microsomes. The gist of the method: as §1
The target of the next series is CYP2C9 (Homo sapiens, UniProt P11712). The series can be described thus: CYP2C9 inhibition in human liver microsomes. The gist of the method: as §1
Where [3] appears, read: read-out: IC50, CYP3A4 (with pre-incubation), human liver microsomes, substrate midazolam, 30 min pre-incubation.
The mark [4] stands for this setting: read-out: IC50, CYP3A4 (with pre-incubation), human liver microsomes, substrate testosterone, 30 min pre-incubation.

Where two headings read alike, the source gives them in different places. Bounds are passed on as bounds.

Chain of CYP3A4 (Homo sapiens, UniProt P08684) (P08684 whole entry): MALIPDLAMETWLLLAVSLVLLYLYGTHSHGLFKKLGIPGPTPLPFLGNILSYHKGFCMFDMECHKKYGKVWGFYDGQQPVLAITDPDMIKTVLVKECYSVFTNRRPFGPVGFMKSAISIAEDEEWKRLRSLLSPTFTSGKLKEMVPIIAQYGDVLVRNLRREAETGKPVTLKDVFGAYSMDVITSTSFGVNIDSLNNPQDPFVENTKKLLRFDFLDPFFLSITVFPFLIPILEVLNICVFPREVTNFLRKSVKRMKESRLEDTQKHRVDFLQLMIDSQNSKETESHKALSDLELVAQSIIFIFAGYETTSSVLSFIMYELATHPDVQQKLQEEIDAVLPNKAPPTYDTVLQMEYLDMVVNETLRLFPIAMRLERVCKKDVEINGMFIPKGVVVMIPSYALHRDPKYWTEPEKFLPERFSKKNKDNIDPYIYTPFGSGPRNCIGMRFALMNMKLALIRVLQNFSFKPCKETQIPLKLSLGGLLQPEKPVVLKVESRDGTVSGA
Chain of CYP2C9 (P11712 whole entry): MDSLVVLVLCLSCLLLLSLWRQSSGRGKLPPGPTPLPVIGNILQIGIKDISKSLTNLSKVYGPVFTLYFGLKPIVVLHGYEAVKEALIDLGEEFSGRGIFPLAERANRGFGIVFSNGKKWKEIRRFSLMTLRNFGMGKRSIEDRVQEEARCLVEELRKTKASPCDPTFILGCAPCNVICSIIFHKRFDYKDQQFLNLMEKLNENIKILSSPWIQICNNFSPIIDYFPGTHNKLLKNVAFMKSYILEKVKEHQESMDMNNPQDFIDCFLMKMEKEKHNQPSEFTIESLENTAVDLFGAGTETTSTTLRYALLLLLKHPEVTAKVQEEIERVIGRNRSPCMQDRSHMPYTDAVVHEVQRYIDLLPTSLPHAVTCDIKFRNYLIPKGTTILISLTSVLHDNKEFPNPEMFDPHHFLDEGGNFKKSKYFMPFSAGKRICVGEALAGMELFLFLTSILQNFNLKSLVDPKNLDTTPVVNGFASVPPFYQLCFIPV
Chain of OCT2 (O15244 whole entry): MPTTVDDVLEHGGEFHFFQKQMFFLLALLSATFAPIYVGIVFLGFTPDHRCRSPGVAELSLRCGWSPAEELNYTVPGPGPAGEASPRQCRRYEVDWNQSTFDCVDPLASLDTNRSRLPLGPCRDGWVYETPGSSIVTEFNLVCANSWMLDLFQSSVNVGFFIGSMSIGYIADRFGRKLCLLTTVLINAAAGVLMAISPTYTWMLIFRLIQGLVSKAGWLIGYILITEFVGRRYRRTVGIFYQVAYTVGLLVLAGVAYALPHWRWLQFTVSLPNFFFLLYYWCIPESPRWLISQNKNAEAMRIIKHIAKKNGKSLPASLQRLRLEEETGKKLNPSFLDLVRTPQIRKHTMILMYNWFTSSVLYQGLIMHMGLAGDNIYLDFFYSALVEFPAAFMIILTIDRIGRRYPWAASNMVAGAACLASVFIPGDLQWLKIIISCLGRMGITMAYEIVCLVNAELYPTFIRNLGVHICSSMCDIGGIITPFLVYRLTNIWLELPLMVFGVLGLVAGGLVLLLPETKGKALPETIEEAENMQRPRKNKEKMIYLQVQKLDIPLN
Chain of CYP2D6 (P10635 whole entry): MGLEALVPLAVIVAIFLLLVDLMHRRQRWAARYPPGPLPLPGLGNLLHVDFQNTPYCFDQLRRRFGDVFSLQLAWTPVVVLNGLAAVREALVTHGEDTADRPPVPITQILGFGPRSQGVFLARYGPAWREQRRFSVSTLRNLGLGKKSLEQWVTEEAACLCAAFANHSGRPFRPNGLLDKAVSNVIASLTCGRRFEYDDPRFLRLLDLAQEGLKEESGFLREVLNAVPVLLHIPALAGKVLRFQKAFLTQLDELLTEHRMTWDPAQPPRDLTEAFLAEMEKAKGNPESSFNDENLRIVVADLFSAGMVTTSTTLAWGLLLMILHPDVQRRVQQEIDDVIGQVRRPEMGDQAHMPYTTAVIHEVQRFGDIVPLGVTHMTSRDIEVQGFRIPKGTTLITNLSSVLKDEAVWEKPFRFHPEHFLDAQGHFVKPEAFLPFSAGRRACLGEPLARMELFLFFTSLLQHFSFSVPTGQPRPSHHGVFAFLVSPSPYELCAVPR
Chain of MATE1 (Q96FL8 whole entry): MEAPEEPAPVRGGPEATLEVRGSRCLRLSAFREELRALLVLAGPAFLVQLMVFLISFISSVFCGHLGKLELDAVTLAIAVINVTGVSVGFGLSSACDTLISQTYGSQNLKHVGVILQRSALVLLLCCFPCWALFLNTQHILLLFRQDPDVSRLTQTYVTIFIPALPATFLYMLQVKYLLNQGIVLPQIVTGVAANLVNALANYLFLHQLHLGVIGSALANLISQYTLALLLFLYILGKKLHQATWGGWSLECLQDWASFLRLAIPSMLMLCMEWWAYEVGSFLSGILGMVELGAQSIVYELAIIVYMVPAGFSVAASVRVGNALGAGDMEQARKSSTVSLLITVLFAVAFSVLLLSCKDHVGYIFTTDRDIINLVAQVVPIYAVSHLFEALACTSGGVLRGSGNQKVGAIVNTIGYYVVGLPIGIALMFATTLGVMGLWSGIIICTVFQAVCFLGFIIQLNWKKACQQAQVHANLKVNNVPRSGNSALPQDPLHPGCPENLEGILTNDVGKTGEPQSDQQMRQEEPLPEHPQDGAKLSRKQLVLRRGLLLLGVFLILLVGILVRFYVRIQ
Chain of BSEP (O95342 whole entry): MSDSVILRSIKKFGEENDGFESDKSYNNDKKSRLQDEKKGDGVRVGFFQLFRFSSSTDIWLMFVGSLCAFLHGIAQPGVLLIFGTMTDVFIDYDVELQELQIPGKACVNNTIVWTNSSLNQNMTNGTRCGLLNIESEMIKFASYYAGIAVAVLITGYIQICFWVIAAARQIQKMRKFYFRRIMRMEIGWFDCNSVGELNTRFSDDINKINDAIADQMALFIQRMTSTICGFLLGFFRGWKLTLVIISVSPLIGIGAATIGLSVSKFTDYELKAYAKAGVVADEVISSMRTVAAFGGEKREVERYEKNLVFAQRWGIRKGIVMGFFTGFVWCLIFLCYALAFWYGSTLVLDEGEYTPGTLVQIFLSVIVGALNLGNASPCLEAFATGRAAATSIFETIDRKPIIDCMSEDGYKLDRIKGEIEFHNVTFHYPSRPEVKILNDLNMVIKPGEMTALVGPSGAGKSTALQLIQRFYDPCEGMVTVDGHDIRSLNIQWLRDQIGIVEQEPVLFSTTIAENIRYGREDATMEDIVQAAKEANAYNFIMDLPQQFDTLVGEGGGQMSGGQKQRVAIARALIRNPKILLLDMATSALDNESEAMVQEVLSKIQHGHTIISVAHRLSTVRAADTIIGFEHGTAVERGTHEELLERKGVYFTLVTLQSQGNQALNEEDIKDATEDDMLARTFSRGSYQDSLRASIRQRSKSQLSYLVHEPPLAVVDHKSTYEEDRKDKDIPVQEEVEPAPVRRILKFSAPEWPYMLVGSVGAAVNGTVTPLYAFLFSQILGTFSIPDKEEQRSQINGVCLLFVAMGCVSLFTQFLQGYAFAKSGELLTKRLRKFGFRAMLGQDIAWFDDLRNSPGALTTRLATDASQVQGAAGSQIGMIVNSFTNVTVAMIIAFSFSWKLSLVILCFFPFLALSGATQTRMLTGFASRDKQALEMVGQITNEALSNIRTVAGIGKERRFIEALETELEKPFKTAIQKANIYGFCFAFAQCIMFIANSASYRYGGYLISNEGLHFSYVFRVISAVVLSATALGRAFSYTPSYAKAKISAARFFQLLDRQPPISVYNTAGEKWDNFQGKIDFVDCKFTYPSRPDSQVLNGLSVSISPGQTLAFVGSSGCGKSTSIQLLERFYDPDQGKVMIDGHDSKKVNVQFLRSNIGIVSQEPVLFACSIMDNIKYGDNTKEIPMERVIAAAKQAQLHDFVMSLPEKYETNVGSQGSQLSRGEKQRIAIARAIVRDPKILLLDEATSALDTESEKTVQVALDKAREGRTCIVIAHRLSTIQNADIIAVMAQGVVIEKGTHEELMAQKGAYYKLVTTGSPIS

A word on the IC50: it is the concentration that inhibits the measured activity by half. In the case of `CC(O)c1cc(C(=O)N[C@@H](C)Cn2ccc(-c3ccc(C#N)c(Cl)c3)n2)[nH]n1` (some centres unmarked) [Darolutamide, darolutamide], the IC50 against BSEP was above 60 µM; against MATE1 it was 32.3 µM; against CYP2C8 it was above 100 µM; at CYP2B6 it was above 100 µM; against OCT2, above 50 µM; against CYP2A6, above 100 µM. Further, the IC50 on CYP3A4 [2] is above 100 µM; on CYP3A4 [2] (setting [3]), above 100 µM; at CYP3A4 [2] (setting [4]), above 100 µM; on CYP2D6, 81.9 µM; against CYP2C9 it was 30.3 µM. Also, in the series on CYP3A4 [1], the “CYP3A4 induction as % of rifampicin response” value turned out to be 28%. Further, the “induction of CYP3A4 enzymatic activity” value in the series on CYP3A4 [1] is on record as at most 5.3 fold.

Consider `CC(=O)c1cc(C(=O)N[C@@H](C)Cn2ccc(-c3ccc(C#N)c(Cl)c3)n2)[nH]n1` [Keto-darolutamide, keto-darolutamide], for which the IC50 at BSEP (read-out: IC50, BSEP, sandwich-cultured human hepatocytes, taurocholic acid/cyclosporin, higher test concentration possible because of addition of protein to the assay media) was above 300 µM; on MATE1 (read-out: IC50, MATE1, HEK cells, substrate metformin, reference cimetidine), above 10 µM; at CYP2C8 (read-out: IC50, CYP2C8, human liver microsomes, substrate paclitaxel) it was 48.6 µM; at CYP2B6 (read-out: IC50, CYP2B6, human liver microsomes, substrate bupropion) it was 54.2 µM; on OCT2 (read-out: IC50, OCT2, HEK cells, substrate 3H-MPP+, reference imipramine), above 2 µM; at CYP2A6 (read-out: IC50, CYP2A6, human liver microsomes, substrate coumarin), above 100 µM. In addition, the IC50 was above 50 µM at CYP3A4 [2] (setting [3]); above 50 µM on CYP3A4 [2] (setting [4]); above 50 µM on CYP3A4 [2] (read-out: IC50, CYP3A4, human liver microsomes, substrate midazolam); above 50 µM at CYP3A4 [2] (read-out: IC50, CYP3A4, human liver microsomes, substrate testosterone); 51.9 µM at CYP2D6 (read-out: IC50, CYP2D6, human liver microsomes, substrate bufuralol); 9.6 µM at CYP2C9 (read-out: IC50, CYP2C9, human liver microsomes, substrate diclofenac). In the series on CYP3A4 [1], the “induction of CYP3A4 enzymatic activity” value is at most 5.4 fold.

These data come from PMC6828636 (European Journal of Drug Metabolism and Pharmacokinetics, 2019).
